Test results reported in ChEMBL document CHEMBL1137811, “Four new bromotryptamine derivatives from the marine bryozoan Flustra foliacea” (J Nat Prod, 2002).
Active and inactive are the calls of the source. No cut-off for these calls is given here.

How the values were obtained:
Format in all cases: cell-based
Conditions in all cases: Oocyte
[1] = biological target: Sodium channel protein type 2 subunit alpha (Rattus norvegicus) (UniProt P04775); assay: Blockade of voltage-activated rat brain Nav1.2 sodium channel type 2 channel expressed in Xenopus laevis oocytes assessed as effect on evoked current by two-electrode voltage clamp method
Sodium channel protein type 2 subunit alpha (Rattus norvegicus), sequence (P04775 whole entry, looked up): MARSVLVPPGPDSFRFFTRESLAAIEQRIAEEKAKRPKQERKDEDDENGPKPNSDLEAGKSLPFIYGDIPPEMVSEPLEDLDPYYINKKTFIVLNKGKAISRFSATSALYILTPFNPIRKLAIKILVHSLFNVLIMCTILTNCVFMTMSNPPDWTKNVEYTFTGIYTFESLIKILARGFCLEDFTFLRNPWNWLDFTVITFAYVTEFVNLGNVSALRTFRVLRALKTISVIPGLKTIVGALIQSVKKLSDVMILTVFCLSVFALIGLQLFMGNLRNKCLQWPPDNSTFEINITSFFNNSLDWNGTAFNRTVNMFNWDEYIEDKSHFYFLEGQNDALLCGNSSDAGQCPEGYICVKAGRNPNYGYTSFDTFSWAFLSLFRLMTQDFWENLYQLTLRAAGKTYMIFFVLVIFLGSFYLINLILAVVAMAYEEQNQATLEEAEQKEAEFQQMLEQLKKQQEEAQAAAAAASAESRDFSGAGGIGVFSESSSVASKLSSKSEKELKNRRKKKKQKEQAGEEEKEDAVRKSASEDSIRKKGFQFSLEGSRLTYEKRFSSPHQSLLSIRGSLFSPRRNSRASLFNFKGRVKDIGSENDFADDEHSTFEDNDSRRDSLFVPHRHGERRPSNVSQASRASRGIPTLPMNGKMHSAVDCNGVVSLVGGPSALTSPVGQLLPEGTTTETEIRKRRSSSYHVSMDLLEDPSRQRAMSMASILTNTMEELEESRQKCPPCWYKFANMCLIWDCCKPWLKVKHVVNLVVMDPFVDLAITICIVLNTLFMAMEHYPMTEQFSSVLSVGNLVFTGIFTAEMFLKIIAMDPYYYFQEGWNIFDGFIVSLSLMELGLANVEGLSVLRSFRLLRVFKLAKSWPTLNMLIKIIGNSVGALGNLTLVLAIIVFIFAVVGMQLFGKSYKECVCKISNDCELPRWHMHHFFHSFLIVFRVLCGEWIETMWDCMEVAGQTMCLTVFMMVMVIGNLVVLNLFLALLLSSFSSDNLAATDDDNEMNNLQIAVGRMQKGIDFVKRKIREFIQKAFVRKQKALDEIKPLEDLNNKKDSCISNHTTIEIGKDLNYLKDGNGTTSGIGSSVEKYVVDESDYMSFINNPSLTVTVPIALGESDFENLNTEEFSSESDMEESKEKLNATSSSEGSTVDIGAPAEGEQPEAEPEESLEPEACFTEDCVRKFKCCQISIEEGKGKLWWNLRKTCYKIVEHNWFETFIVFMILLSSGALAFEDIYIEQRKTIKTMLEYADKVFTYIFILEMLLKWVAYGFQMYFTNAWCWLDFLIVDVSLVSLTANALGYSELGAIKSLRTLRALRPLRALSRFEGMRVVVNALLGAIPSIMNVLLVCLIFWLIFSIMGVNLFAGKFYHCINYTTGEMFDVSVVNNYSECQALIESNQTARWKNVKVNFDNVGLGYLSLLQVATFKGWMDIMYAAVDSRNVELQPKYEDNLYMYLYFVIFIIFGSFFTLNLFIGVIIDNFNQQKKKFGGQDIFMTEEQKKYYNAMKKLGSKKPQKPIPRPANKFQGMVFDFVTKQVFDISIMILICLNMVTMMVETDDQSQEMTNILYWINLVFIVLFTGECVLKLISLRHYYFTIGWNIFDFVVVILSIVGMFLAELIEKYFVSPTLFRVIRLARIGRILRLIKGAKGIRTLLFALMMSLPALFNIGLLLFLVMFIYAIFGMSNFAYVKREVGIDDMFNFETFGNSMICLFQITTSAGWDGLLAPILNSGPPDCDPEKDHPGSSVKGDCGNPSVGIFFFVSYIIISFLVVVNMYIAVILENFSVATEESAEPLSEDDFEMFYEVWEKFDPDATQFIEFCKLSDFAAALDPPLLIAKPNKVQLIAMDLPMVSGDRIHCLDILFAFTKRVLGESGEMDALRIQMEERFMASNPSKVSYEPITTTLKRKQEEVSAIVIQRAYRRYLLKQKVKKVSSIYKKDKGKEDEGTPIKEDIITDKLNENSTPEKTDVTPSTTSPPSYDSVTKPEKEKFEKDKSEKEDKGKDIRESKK
In short: (§1)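 Channels expressed in Xenopus laevis oocytes from injected cRNA (rat Kv1.1, rat Kv1.4 or rat brain type II Na channel), incubated 1-5 days. Vitelline membrane removed. Two-electrode voltage clamp, whole-cell currents; 2 M KCl electrodes, 0.6-1.0 MΩ. Filtered 1 kHz, sampled 4 kHz, P/n leak subtraction. Bath: frog Ringer's, pH 7.2. Compounds from DMSO stock, final up to 10 μM in bath; DMSO-only control.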

[2] = biological target: Potassium voltage-gated channel subfamily A member 1 (Rattus norvegicus) (UniProt P10499); assay: Blockade of voltage-activated rat Kv1.1 potassium channel expressed in Xenopus laevis oocytes assessed as effect on evoked current upto 10 uM by two-electrode voltage clamp method; in short: as §1
Potassium voltage-gated channel subfamily A member 1 (Rattus norvegicus), sequence (P10499 whole entry): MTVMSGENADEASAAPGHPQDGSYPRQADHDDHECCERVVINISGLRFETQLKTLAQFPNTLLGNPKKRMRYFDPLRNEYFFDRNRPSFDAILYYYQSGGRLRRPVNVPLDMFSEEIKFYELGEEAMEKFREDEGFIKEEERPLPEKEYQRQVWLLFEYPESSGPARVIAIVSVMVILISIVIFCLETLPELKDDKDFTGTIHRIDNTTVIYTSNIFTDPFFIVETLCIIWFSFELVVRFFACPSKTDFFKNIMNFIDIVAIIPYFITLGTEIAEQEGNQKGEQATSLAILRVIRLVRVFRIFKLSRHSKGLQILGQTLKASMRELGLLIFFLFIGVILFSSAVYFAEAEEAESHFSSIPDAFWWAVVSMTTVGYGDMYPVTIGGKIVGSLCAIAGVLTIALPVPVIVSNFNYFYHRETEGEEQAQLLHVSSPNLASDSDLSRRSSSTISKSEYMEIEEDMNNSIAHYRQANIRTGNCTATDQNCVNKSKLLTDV

[3] = biological target: Potassium voltage-gated channel subfamily A member 4 (Rattus norvegicus) (UniProt P15385); assay: Blockade of voltage-activated rat Kv1.4 potassium channel expressed in Xenopus laevis oocytes assessed as effect on evoked current upto 10 uM by two-electrode voltage clamp method; in short: as §1
Potassium voltage-gated channel subfamily A member 4 (Rattus norvegicus), sequence (P15385 whole entry): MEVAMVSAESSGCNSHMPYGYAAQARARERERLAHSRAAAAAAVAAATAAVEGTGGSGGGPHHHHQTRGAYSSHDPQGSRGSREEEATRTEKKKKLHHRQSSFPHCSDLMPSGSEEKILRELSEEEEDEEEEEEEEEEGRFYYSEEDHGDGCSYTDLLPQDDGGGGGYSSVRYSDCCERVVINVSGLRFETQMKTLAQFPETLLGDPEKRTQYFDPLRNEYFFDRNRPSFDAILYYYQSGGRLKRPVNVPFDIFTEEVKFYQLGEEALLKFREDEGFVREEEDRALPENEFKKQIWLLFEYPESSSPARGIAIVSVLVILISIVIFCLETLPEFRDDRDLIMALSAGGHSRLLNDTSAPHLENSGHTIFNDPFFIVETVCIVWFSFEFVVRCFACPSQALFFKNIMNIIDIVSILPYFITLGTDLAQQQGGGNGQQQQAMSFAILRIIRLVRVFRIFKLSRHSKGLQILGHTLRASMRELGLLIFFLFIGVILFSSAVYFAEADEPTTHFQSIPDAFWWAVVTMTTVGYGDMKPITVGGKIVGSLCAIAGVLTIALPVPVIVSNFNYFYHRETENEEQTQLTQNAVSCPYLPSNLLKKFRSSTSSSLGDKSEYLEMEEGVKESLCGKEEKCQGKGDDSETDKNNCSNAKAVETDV

| Compound | Activity [1] | Activity [2] | Activity [3] |
| --- | --- | --- | --- |
| C=CC(C)(C)[C@@]12CCN(C)[C@@H]1N(CC=C(C)C)c1cc(Br)ccc12 | inactive | inactive | inactive |
| C=CC(C)(C)c1[nH]c2cc(Br)ccc2c1CCNC | inactive | inactive | inactive |
| C=CC(C)(C)[C@@]12CCN(C)C1=Nc1cc(Br)ccc12 | inactive | inactive | inactive |
| C=CC(C)(C)[C@@]12CCN(C)[C@@H]1Nc1cc(Br)ccc12 | inactive | inactive | inactive |
